In ChEMBL document CHEMBL1127486, “Design of cyclic deltorphins and dermenkephalins with a disulfide bridge leads to analogues with high selectivity for delta-opioid receptors” (J Med Chem, 1994):

Legend:
[1] = target: Delta-type opioid receptor (Mus musculus, UniProt P32300); test: In vitro inhibition of electrically induced smooth muscle contractions of mouse vas deferens; format: functional, tissue-based
Mu-type opioid receptor [2] = target: Mu-type opioid receptor (Cavia porcellus, UniProt P97266); test: In vitro inhibition of electrically evoked contractions in guinea pig ileum longitudinal muscle myenteric plexus; format: functional, tissue-based
How it was run: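 Longitudinal muscle–myenteric plexus strips from male Hartley guinea pigs (150–400 g) in 37 °C Krebs bicarbonate gassed with 95% O2/5% CO2. Transmural stimulation at 0.1 Hz, 0.4-ms pulses, supramaximal voltage. Bestatin, bacitracin and captopril added 3 min before cumulative peptide doses. Inhibition compares contraction height 3 min post-dose with the 1-min pre-dose mean.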

[3] = target: Delta-type opioid receptor (Rattus norvegicus, UniProt P33533); test: Inhibition of [3H][p-Cl-Phe-][…] binding to rat brain homogenate delta-opioid receptor
How it was run: (§1)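 Whole brain membranes from male Sprague-Dawley rats, preincubated 30 min at 25 °C to remove endogenous opioids. Incubated 180 min at 25 °C with 0.75 nM [3H][p-ClPhe4]DPDPE (δ) or 0.5 nM [3H]CTOP (μ). Buffer was 50 mM Tris-HCl pH 7.4 with BSA, bacitracin, bestatin, captopril and toluenesulfonyl fluoride. Rapid filtration and scintillation counting. Duplicates, ≥3 experiments, nonlinear least-squares fit.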

Mu-type opioid receptor [4] = target: Mu-type opioid receptor (Rattus norvegicus, UniProt P33535); test: Inhibition of [3H]CTOP binding to rat brain homogenate mu-opioid receptor; how it was run: as §1
[5] = Selectivity ratio against guinea pig ileum and mouse vas deferens contractions; format: functional
[6] = target: Delta-type opioid receptor (Mus musculus) (UniProt P32300); test: In vitro percentage inhibition of electrically induced smooth muscle contractions of mouse vas deferens after the administration at 6000 nM; format: functional
How it was run: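 Vasa deferentia from male ICR mice (25–30 g) in 37 °C magnesium-free Krebs bicarbonate gassed with 95% O2/5% CO2. Transmural stimulation at 0.1 Hz, 2.0-ms pulses, supramaximal voltage. Peptidase inhibitors (bestatin, bacitracin, captopril) given 3 min before peptide. Percent inhibition is the 1-min pre-dose mean contraction height against height 3 min after peptide. Run in duplicate, repeated two or three times.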

Chain of Mu-type opioid receptor (Rattus norvegicus, UniProt P33535) (P33535 whole entry): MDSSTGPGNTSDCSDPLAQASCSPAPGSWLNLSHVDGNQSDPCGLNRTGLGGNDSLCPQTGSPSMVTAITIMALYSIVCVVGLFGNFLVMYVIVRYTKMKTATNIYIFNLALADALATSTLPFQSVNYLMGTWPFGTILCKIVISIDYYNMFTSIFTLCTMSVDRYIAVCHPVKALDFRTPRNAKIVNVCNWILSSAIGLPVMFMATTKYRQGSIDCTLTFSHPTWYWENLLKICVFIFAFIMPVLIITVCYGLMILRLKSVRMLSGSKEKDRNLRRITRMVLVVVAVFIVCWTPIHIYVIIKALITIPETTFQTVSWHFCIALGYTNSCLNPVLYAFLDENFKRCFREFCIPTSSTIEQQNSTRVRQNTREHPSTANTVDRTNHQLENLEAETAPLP
Chain of Delta-type opioid receptor (Rattus norvegicus, UniProt P33533) (P33533 whole entry): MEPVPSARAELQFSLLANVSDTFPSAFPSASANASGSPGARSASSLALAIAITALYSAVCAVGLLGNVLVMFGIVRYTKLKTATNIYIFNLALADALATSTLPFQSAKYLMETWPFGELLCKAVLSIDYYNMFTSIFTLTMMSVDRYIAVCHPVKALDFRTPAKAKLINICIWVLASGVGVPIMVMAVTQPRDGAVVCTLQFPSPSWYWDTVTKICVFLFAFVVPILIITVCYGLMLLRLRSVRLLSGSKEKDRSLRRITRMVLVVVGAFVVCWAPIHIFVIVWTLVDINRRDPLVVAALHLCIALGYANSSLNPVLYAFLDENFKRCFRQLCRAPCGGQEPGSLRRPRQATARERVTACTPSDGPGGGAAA
Chain of Delta-type opioid receptor (Mus musculus, UniProt P32300) (P32300 whole entry): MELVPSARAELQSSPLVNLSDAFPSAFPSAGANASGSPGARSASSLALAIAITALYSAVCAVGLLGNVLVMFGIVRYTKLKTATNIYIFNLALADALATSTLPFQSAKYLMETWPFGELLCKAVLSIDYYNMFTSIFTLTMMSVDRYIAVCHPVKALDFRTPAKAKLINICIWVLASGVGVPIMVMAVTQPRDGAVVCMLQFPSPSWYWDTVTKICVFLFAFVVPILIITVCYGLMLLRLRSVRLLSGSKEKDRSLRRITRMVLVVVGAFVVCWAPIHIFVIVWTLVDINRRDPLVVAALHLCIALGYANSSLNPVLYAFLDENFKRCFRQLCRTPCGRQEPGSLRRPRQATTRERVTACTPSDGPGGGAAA
Chain of Mu-type opioid receptor (Cavia porcellus, UniProt P97266) (P97266 whole entry): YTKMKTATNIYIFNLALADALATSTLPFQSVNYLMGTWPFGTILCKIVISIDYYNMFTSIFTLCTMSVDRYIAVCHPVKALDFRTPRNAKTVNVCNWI
Chain of Delta-type opioid receptor (Mus musculus) (P32300 whole entry): as the sequence (P32300 whole entry) above

With `CC(C)[C@H](NC(=O)[C@@H]1NC(=O)[C@H](CC(=O)O)NC(=O)[C@H](Cc2ccccc2)NC(=O)[C@H](NC(=O)[C@@H](N)Cc2ccc(O)cc2)C(C)(C)SSC1(C)C)C(=O)NCC(N)=O` [listing 1 of 2 here] the IC50 [1] was 920 nM, the IC50 (Mu-type opioid receptor [2]) was 5.5 µM and the IC50 [3] was 210 nM. The IC50 (Mu-type opioid receptor [4]) was 1.2 µM.
In the case of `CC(C)[C@H](NC(=O)[C@@H]1NC(=O)[C@H](CC(=O)O)NC(=O)[C@H](Cc2ccccc2)NC(=O)[C@H](NC(=O)[C@@H](N)Cc2ccc(O)cc2)C(C)(C)SSC1(C)C)C(=O)NCC(N)=O` [listing 2 of 2 here], the Selectivity [5] is reported as 6.
Work on `CC(C)[C@H](NC(=O)[C@H]1NC(=O)[C@H](CC(=O)O)NC(=O)[C@H](Cc2ccccc2)NC(=O)[C@H](NC(=O)[C@@H](N)Cc2ccc(O)cc2)CSSC1(C)C)C(=O)NCC(N)=O` [listing 1 of 2 here] yielded an IC50 [1] of 0.25 nM, an IC50 (Mu-type opioid receptor [2]) of 1.1 µM and an IC50 [3] of 2.2 nM. For the same molecule, the IC50 (Mu-type opioid receptor [4]) was 3.76 µM.
Work on `CC(C)[C@H](NC(=O)[C@H]1NC(=O)[C@H](CC(=O)O)NC(=O)[C@H](Cc2ccccc2)NC(=O)[C@H](NC(=O)[C@@H](N)Cc2ccc(O)cc2)CSSC1(C)C)C(=O)NCC(N)=O` [listing 2 of 2 here] yielded a Selectivity [5] of 4400.
Molecule `CC(C)[C@H](NC(=O)[C@H]1NC(=O)[C@H](CC(=O)O)NC(=O)[C@H](Cc2ccccc2)NC(=O)[C@H](NC(=O)[C@@H](N)Cc2ccc(O)cc2)C(C)(C)SSC1(C)C)C(=O)NCC(N)=O` [listing 1 of 2 here] has an IC50 [1] of 6.3 nM, an IC50 (Mu-type opioid receptor [2]) of 68 µM and an IC50 [3] of 3.7 nM. For the same molecule, the IC50 (Mu-type opioid receptor [4]) was 26 µM.
`CC(C)[C@H](NC(=O)[C@H]1NC(=O)[C@H](CC(=O)O)NC(=O)[C@H](Cc2ccccc2)NC(=O)[C@H](NC(=O)[C@@H](N)Cc2ccc(O)cc2)C(C)(C)SSC1(C)C)C(=O)NCC(N)=O` [listing 2 of 2 here] gave a Selectivity [5] of 11000.
Work on `CC(C)[C@H](NC(=O)[C@@H]1CSSC[C@@H](NC(=O)[C@@H](N)Cc2ccc(O)cc2)C(=O)N[C@@H](Cc2ccccc2)C(=O)N[C@@H](CC(=O)O)C(=O)N1)C(=O)NCC(N)=O` yielded a Selectivity [5] of 13.
For `CC(C)C(NC(=O)[C@H]1NC(=O)[C@H](CCC(=O)O)NC(=O)C(Cc2ccccc2)NC(=O)[C@H](NC(=O)[C@@H](N)Cc2ccc(O)cc2)C(C)(C)SSC1(C)C)C(=O)NCC(N)=O` (single isomer, unassigned), the IC50 [1] was 2.24 nM, the IC50 (Mu-type opioid receptor [2]) was 7.1 µM and the Selectivity [5] was 3200. It also gave an IC50 [3] of 5.7 nM and an IC50 (Mu-type opioid receptor [4]) of 4.9 µM.
Molecule `CCCC[C@H](NC(=O)[C@H]1NC(=O)[C@H](Cc2c[nH]cn2)NC(=O)C(Cc2ccccc2)NC(=O)[C@H](NC(=O)[C@@H](N)Cc2ccc(O)cc2)C(C)(C)SSC1(C)C)C(=O)N[C@@H](CC(=O)O)C(=O)O` (single isomer, unassigned) has an inhibition [6] of 43.5%, an IC50 (Mu-type opioid receptor [2]) of 4.5 µM and a Selectivity [5] of less than 1.5. It also gave an IC50 [3] of 5.11 nM and an IC50 (Mu-type opioid receptor [4]) of 1.9 µM.
`CCCC[C@H](NC(=O)[C@H]1NC(=O)[C@H](CC(=O)O)NC(=O)C(Cc2ccccc2)NC(=O)[C@H](NC(=O)[C@@H](N)Cc2ccc(O)cc2)C(C)(C)SSC1(C)C)C(=O)NCC(N)=O` (single isomer, unassigned) gave an IC50 [1] of 8.8 nM, an IC50 (Mu-type opioid receptor [2]) of 137 µM and a Selectivity [5] of 16000. The IC50 [3] was 4.83 nM and the IC50 (Mu-type opioid receptor [4]) was 54.6 µM.
Work on `CC(C)C(NC(=O)[C@H]1NC(=O)[C@H](CO)NC(=O)C(Cc2ccccc2)NC(=O)[C@H](NC(=O)[C@@H](N)Cc2ccc(O)cc2)C(C)(C)SSC1(C)C)C(=O)NCC(N)=O` (single isomer, unassigned) yielded an IC50 [1] of 91.8 nM, an IC50 (Mu-type opioid receptor [2]) of 13.5 µM and a Selectivity [5] of 150. The IC50 [3] was 10 nM and the IC50 (Mu-type opioid receptor [4]) was 3.3 µM.
For `CCCC[C@H](NC(=O)[C@H]1NC(=O)[C@H](Cc2c[nH]cn2)NC(=O)C(Cc2ccccc2)NC(=O)[C@H](NC(=O)[C@@H](N)Cc2ccc(O)cc2)C(C)(C)SSC1(C)C)C(=O)N[C@@H](CC(=O)O)C(N)=O` (single isomer, unassigned), the IC50 [1] was 12.7 nM, the IC50 (Mu-type opioid receptor [2]) was 22 µM and the Selectivity [5] was 1700. For the same molecule, the IC50 [3] was 3.4 nM and the IC50 (Mu-type opioid receptor [4]) was 10.2 µM.
For `CSCCC(NC(=O)[C@H](CC(C)C)NC(=O)[C@H](Cc1c[nH]cn1)NC(=O)[C@H](Cc1ccccc1)NC(=O)C(CCSC)NC(=O)[C@@H](N)Cc1ccc(O)cc1)C(=O)N[C@@H](CC(=O)O)C(N)=O` (stereo in doubt) [listing 1 of 2 here], the IC50 [1] was 0.28 nM, the IC50 (Mu-type opioid receptor [2]) was 3.4 µM and the IC50 [3] was 0.47 nM. For the same molecule, the IC50 (Mu-type opioid receptor [4]) was 1.9 µM.
Work on `CSCCC(NC(=O)[C@H](CC(C)C)NC(=O)[C@H](Cc1c[nH]cn1)NC(=O)[C@H](Cc1ccccc1)NC(=O)C(CCSC)NC(=O)[C@@H](N)Cc1ccc(O)cc1)C(=O)N[C@@H](CC(=O)O)C(N)=O` (stereo in doubt) [listing 2 of 2 here] yielded a Selectivity [5] of 12000.
For `CC(C)[C@H](NC(=O)[C@H](CC(=O)O)NC(=O)[C@H](Cc1ccccc1)NC(=O)[C@@H](C)NC(=O)[C@@H](N)Cc1ccc(O)cc1)C(=O)N[C@H](C(=O)NCC(N)=O)C(C)C` (stereo in doubt; form 1) [DELTORPHIN C], the IC50 (Mu-type opioid receptor [2]) was 2.89 µM.
